Laboratory results taken from paper PMC10840089 (RSC Advances, 2024).
“Also recorded” adds a separate entry of the source.

Tests used:
[1] = biological target: T1, α-amylase from porcine pancreas (Sus scrofa, UniProt P00690); test: α-amylase inhibition kinetics; format: biochemical; conditions: for type (mechanism) of α-amylase inhibition: Lineweaver–Burk plot, starch 0.5 to 2.5%
T1 sequence (P00690 16-511): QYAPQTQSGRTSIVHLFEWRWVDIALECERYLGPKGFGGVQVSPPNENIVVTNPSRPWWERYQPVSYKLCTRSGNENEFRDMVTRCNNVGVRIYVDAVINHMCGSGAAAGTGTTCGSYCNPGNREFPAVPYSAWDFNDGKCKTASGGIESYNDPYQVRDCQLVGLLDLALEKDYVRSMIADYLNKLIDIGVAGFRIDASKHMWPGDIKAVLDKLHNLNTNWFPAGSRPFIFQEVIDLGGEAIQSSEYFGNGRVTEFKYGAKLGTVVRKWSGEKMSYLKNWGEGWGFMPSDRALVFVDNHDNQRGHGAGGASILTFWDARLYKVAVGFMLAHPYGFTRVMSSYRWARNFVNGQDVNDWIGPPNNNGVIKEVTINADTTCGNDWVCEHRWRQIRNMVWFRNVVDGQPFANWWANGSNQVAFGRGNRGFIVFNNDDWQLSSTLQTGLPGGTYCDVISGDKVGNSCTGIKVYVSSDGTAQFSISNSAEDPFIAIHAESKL
How it was run: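 Porcine pancreatic enzyme (1151 U mg−1 protein) diluted in 0.2 mol L−1 phosphate buffer, pH 6, preincubated with test compound (6.25–50 μM) 5 min at 25 °C. Soluble starch (0.5–2.5%) then added, 10 min at 25 °C. Reducing sugar measured with DNS (boiling water, 15 min) at 540 nm against a glucose standard curve. Inhibition type taken from Lineweaver–Burk plots, Vmax and KM by graph fitting.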

[2] = biological target: T1, α-amylase from porcine pancreas; test: α-amylase inhibition assay; format: biochemical

Compound | Ki [1] | IC50 [2] | type (mechanism) of α-amylase inhibition [1]
C=C1CC[C@@H]2C(C)(C)C(=O)/C(=C/c3cccc(OC(F)(F)C(F)F)c3)C[C@@]2(C)[C@@H]1COc1ccc2ccc(=O)oc2c1 [Compound 3k, 7-(((1R,4aS,8aR)-5,5,8a-trimethyl-2-methylene-6-oxo-7-((E)-3-(1,1,2,2-tetrafluoroethoxy)benzylidene)decahydronaphthalen-1-yl)methoxy)-2H-chromen-2-one] | 1.02 µM | 7.24 ± 0.36 µM | mixed competitive-non-competitive inhibitors
C=C1CC[C@@H]2C(C)(C)C(=O)CC[C@@]2(C)[C@@H]1COc1ccc2ccc(=O)oc2c1 [Compound 2, 7-(((1R,4aS,8aR)-5,5,8a-trimethyl-2-methylene-6-oxodecahydronaphthalen-1-yl)methoxy)-2H-chromen-2-one] |  | 25 ± 0.99 µM | 
C=C1CC[C@@H]2C(C)(C)C(=O)/C(=C/c3ccc(N(C)C)cc3)C[C@@]2(C)[C@@H]1COc1ccc2ccc(=O)oc2c1 [Compound 3l, 7-(((1R,4aS,8aR)-7-((E)-4-(dimethylamino)benzylidene)-5,5,8a-trimethyl-2-methylene-6-oxodecahydronaphthalen-1-yl)methoxy)-2H-chromen-2-one] |  | 10.8 ± 0.6 µM | mixed competitive-non-competitive inhibitors
C=C1CC[C@@H]2C(C)(C)C(=O)/C(=C/c3ccc(C(C)(C)C)cc3)C[C@@]2(C)[C@@H]1COc1ccc2ccc(=O)oc2c1 [Compound 3g, 7-(((1R,4aS,8aR)-7-((E)-4-(tert-butyl)benzylidene)-5,5,8a-trimethyl-2-methylene-6-oxodecahydronaphthalen-1-yl)methoxy)-2H-chromen-2-one] |  | 22.7 ± 0.86 µM | 
C=C1CC[C@@H]2C(C)(C)C(=O)/C(=C/c3ccc(N4CCCC4)cc3)C[C@@]2(C)[C@@H]1COc1ccc2ccc(=O)oc2c1 [Compound 3m, 7-(((1R,4aS,8aR)-5,5,8a-trimethyl-2-methylene-6-oxo-7-((E)-4-(pyrrolidin-1-yl)benzylidene)decahydronaphthalen-1-yl)methoxy)-2H-chromen-2-one] |  | 8.83 ± 0.22 µM | mixed non-competitive-uncompetitive inhibitor; also recorded: mixed non-competitive-uncompetitive inhibition
C=C1CC[C@@H]2C(C)(C)C(=O)/C(=C/c3ccc(Br)cc3)C[C@@]2(C)[C@@H]1COc1ccc2ccc(=O)oc2c1 [Compound 3e, 7-(((1R,4aS,8aR)-7-((E)-4-bromobenzylidene)-5,5,8a-trimethyl-2-methylene-6-oxodecahydronaphthalen-1-yl)methoxy)-2H-chromen-2-one] |  | 15.4 ± 0.29 µM | 
C=C1CC[C@@H]2C(C)(C)C(=O)/C(=C/c3ccc4ccccc4c3)C[C@@]2(C)[C@@H]1COc1ccc2ccc(=O)oc2c1 [Compound 3b, 7-(((1R,4aS,8aR,E)-5,5,8a-trimethyl-2-methylene-7-(naphthalen-2-ylmethylene)-6-oxodecahydronaphthalen-1-yl)methoxy)-2H-chromen-2-one] |  | 14.4 ± 0.3 µM | 

Further lines, with some results ahead:

Ki [1] | IC50 [2] | Compound | type (mechanism) of α-amylase inhibition [1]
 | 29 ± 0.65 µM | C=C1CC[C@@H]2C(C)(C)C(=O)/C(=C/c3ccccc3)C[C@@]2(C)[C@@H]1COc1ccc2ccc(=O)oc2c1 [Compound 3a, 7-(((1R,4aS,8aR)-7-((E)-benzylidene)-5,5,8a-trimethyl-2-methylene-6-oxodecahydronaphthalen-1-yl)methoxy)-2H-chromen-2-one] | 
 | 14.5 ± 0.3 µM | C=C1CC[C@@H]2C(C)(C)C(=O)/C(=C/c3ccccc3OC)C[C@@]2(C)[C@@H]1COc1ccc2ccc(=O)oc2c1 [Compound 3i, 7-(((1R,4aS,8aR)-7-((E)-2-methoxybenzylidene)-5,5,8a-trimethyl-2-methylene-6-oxodecahydronaphthalen-1-yl)methoxy)-2H-chromen-2-one] | 
 | 13.5 ± 0.54 µM | C=C1CC[C@@H]2C(C)(C)C(=O)/C(=C/c3ccc(OC)cc3)C[C@@]2(C)[C@@H]1COc1ccc2ccc(=O)oc2c1 [Compound 3h, 7-(((1R,4aS,8aR)-7-((E)-4-methoxybenzylidene)-5,5,8a-trimethyl-2-methylene-6-oxodecahydronaphthalen-1-yl)methoxy)-2H-chromen-2-one] | 
 | 22.3 ± 0.9 µM | C=C1CC[C@@H]2C(C)(C)C(=O)/C(=C/c3ccc(C)cc3)C[C@@]2(C)[C@@H]1COc1ccc2ccc(=O)oc2c1 [Compound 3f, 7-(((1R,4aS,8aR)-5,5,8a-trimethyl-7-((E)-4-methylbenzylidene)-2-methylene-6-oxodecahydronaphthalen-1-yl)methoxy)-2H-chromen-2-one] | 
 | 13.2 ± 0.73 µM | C=C1CC[C@@H]2C(C)(C)C(=O)/C(=C/c3ccc(F)cc3)C[C@@]2(C)[C@@H]1COc1ccc2ccc(=O)oc2c1 [Compound 3c, 7-(((1R,4aS,8aR)-7-((E)-4-fluorobenzylidene)-5,5,8a-trimethyl-2-methylene-6-oxodecahydronaphthalen-1-yl)methoxy)-2H-chromen-2-one] | 
 | 13 ± 0.96 µM | C=C1CC[C@@H]2C(C)(C)C(=O)/C(=C/c3ccc(OC)c(OC)c3)C[C@@]2(C)[C@@H]1COc1ccc2ccc(=O)oc2c1 [Compound 3j, 7-(((1R,4aS,8aR)-7-((E)-3,4-dimethoxybenzylidene)-5,5,8a-trimethyl-2-methylene-6-oxodecahydronaphthalen-1-yl)methoxy)-2H-chromen-2-one] | non-competitive inhibition
 | 17.2 ± 0.5 µM | C=C1CC[C@@H]2C(C)(C)C(=O)/C(=C/c3ccc(Cl)cc3)C[C@@]2(C)[C@@H]1COc1ccc2ccc(=O)oc2c1 [Compound 3d, 7-(((1R,4aS,8aR)-7-((E)-4-chlorobenzylidene)-5,5,8a-trimethyl-2-methylene-6-oxodecahydronaphthalen-1-yl)methoxy)-2H-chromen-2-one] | 
